Published values pooled from the literature.
Compare with care: the assays were run in different laboratories.
Cell line: U-87 MG
Read-out: cell growth or viability

Structure (SMILES)	technique	concentration	time	quantity	result
Cn1nnc2c(Cl)ncn2c1=O	resazurin		7 days	IC50	15 µM
Cc1ccc(C(=O)Nc2ccc(Oc3cc4cnn(C)c4cc3-c3cn[nH]c3)c(F)c2)c(=O)n1-c1ccc(F)cc1	ATP luminescence			IC50	0.129 µM
COc1cc(Nc2nccc(-c3cnn4nc(OC)ccc34)n2)cc(C(F)(F)F)c1	ATP luminescence			IC50	0.84 µM
c1cc2c(cc1CNCC1(N3CCCC3)COC1)OCCO2		30 µM	48 h	viability	95.7%
Cn1nnc2c(-c3ccccc3)ncn2c1=O	resazurin		7 days	IC50	9 µM
COc1cccc2c1C(=O)c1c(O)c3c(c(O)c1C2=O)C[C@@](O)(C(=O)CO)C[C@@H]3O[C@H]1C[C@H](N)[C@H](O)[C@H](C)O1	SRB			IC50	0.1 µM
Fc1ccc2[nH]cc(CNCC3(N4CCC(F)C4)COC3)c2c1 (centres unmarked)		30 µM	48 h	viability	94.6%
CCN(CC)C(=O)c1ncn2c(=O)n(C)nnc12	resazurin		7 days	IC50	80 µM
COc1cccc2c1C(=O)c1c(O)c3c(c(O)c1C2=O)C[C@@](O)(C(=O)CO)C[C@@H]3O[C@H]1C[C@H](N)[C@H](O)[C@H](C)O1	WST-1		72 h	IC50	0.04 µM
Cn1nnc2c(C(N)=O)ncn2c1=O	MTT		72 h	IC50	596 µM
Fc1ccc2c(CNCC3(N4CCC(F)C4)COC3)c[nH]c2c1 (centres unmarked)		30 µM	48 h	viability	97.6%
Cn1nnc2c(C(N)=O)ncn2c1=O	resazurin		7 days	IC50	51 µM
c1cc2cc(CNCC3(N4CCCC4)COC3)ccc2[nH]1		30 µM	48 h	viability	98.6%
Oc1c(C(c2ccc(F)cc2)N2CCCCC2)ccc2c1CCC2 (centres unmarked)	MTT	30 µM		inhibition	28%
Cc1cc(NC(=O)c2cccc3cc(-c4cccc5[nH]nc(N)c45)ccc23)ccc1F	CCK-8		72 h	IC50	> 20 µM
FC1CCN(C2(CNCc3ccc(-c4ccccc4)o3)COC2)C1 (centres unmarked)		30 µM	48 h	viability	46.6%
CC(C)C[C@H](NC(=O)[C@H](Cc1ccccc1)NC(=O)c1cnccn1)B(O)O	ATP luminescence			IC50	0.02 µM
